Common to all, as to format: cell-based
Series [1] relates to amphotropic murine leukemia virus (AMLV) Env pseudotyped HIV-1 virus. The following applies: result in words.
Series [2] concerns HIV-1 92UG037 (subtype A). In words: replication of fully infectious virus in primary human PBMCs, isolate 92UG037. The following applies: isolate 92UG037, subtype A.
The test system of series [3] is HIV-1 91US004 (subtype B). In words: replication of fully infectious virus in primary human PBMCs, isolate 91US004. The conditions noted are these: isolate 91US004, subtype B. The method in brief:
(§1)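 Primary human PBMCs infected with fully infectious isolates from HIV-1 subtypes A, B, C and D, plus one HIV-2 isolate, to measure inhibition of viral replication. Toxicity to the same PBMCs was assessed concomitantly with an MTS assay. IC50 is the half-maximal inhibitory concentration and TC50 the half-maximal toxic concentration. Antiviral index is calculated as TC50/IC50.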

Series [4] deals with HIV-1 94US_33931 N (subtype B). The following applies: isolate 94US_33931 N. The method in brief:
as §1

Series [5] has as its system HIV-1 98US_MSC5016 (subtype C). The following applies: isolate 98US_MSC5016, subtype C.
The test system of series [6] is HIV-1 99UG_A07412M1 (subtype D). The conditions noted are these: isolate 99UG_A07412M1, subtype D. The method in brief:
as §1

Series [7] deals with HIV-2CDC310319. Description: replication of fully infectious virus in primary human PBMCs, HIV-2 isolate. The following applies: result in words. The method in brief:
as §1

The test system of series [8] is primary human peripheral blood mononuclear cells (PBMCs). In words: toxicity to PBMCs using an MTS assay. The following applies: run concomitantly with each isolate. The method in brief:
as §1
On the technique in general: Tetrazolium dyes change colour on reduction, which living cells bring about.

Consider `COc1cnc(Cl)c2[nH]cc(C(=O)C(=O)N3CC4CN(C(=O)c5ccccc5)CC4C3)c12` (stereo not drawn) [SC07], for which, in series [1], the “inhibition of AMLV-pseudotyped HIV-1 (specificity)” value is “no inhibition”.

For `COc1ncc(OC)c2c(C(=O)C(=O)N3CC4CN(C(=O)c5ccccc5)CC4C3)c[nH]c12` (stereo not drawn) [SC08], the “inhibition of AMLV-pseudotyped HIV-1 (specificity)” value in series [1] is “no inhibition”.

Take `COc1cnc(-n2cnc(C)n2)c2[nH]cc(C(=O)C(=O)N3CC4CN(C(=O)C5=CCCCC5)CC4C3)c12` (stereo not drawn) [SC26]: the “Antiviral index (TC50/IC50)” value was more than 3.97 in series [2]; more than 513 in series [3]; > 166,666 in series [4]; more than 25.6 in series [5]; more than 204 in series [6]. Also, the “effect on the replication of an HIV-2 isolate” value in series [7] is listed as “no effect”. The “C50 (half-maximal toxic concentration)” value in series [8] was more than 100 MM.

The values are drawn from article PMC4355043 (Bioorganic & medicinal chemistry letters, 2014).
